Test results reported in publication PMC6500479 (Journal of controlled release : official journal of the …, 2019).
Bridges are numbered along the chain shown (N, C = ends). Where no end group is shown, it is not given here. FAM = carboxyfluorescein; Ahx = NCCCCCC(=O)O

What was measured:
[1] = system: 4T1 mouse mammary carcinoma; test: In vivo homing to 4T1 orthotopic breast tumors; conditions: 5 min, 15 min or 1 h after IV injection, IF
Summary of the method: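 4T1 tumors came from 1 × 10⁶ cells in 100 μL PBS injected into the mammary fat pad of female BALB/c mice. FAM-labelled test peptide was given IV, 100 μL of 1 mg/mL in PBS, and circulated 5 min, 15 min or 1 h before PBS perfusion. Fixed frozen sections were blocked in 1% BSA/0.1% Triton X-100 for 1 h at RT. Primaries (1:200) ran overnight at 4 °C, secondaries (1:200) 1 h at RT, with anti-CD31 for vessels. DAPI mounting, confocal imaging.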

[2] = system: bovine serum albumin (BSA); test: Binding to control protein BSA
[3] = system: macrophages; conditions: ref [22]; cited from earlier work

Binding to BSA [2] | Substance | Accumulation in tumors over time [1] | Inhibition of FAM-CRV binding to macrophages [3]
neither peptide bound | GGSGGSKG ({FAM-Ahx}-GGSGGSKG-OH) [FAM-GGS] | little accumulation in tumors | 
 | Biotinylated CRV: Biotinylated CRV (CRVLRSGSC; disulfide 1-9; also: biotin, position not given here) |  | inhibits the binding of FAM-CRV to macrophages
